Assay results from ChEMBL document CHEMBL1817572, “New, potent, selective, and short-acting peptidic V1a receptor agonists” (J Med Chem, 2011).
Numbered stars: 1 amine (or outer) side, 2 acyl side, 3 side chain; on linkers, the order of the positions; unused ones are H or OH. Bridge positions count the residues as written; N and C are the ends. Square brackets hold non-standard residues; d marks the D form. Peptide text beside a SMILES is read from it. * marks the point of attachment. X5 = CC(C)CCNCCC[C@H](N[*:1])C(=O)[*:2]; Ala(2-furyl) = N[C@@H](Cc1ccco1)C(=O)O; Ala(cPent) = N[C@@H](CC1CCCC1)C(=O)O; Bta = N[C@@H](Cc1csc2ccccc12)C(=O)O; Orn(iPr) = CC(C)NCCC[C@H](N)C(=O)O; 2Thi = N[C@@H](Cc1cccs1)C(=O)O; 3Thi = N[C@@H](Cc1ccsc1)C(=O)O; Cha = N[C@@H](CC1CCCCC1)C(=O)O; Orn = NCCC[C@H](N)C(=O)O; Dab = NCC[C@H](N)C(=O)O; Ac4c = NC1(C(=O)O)CCC1; Dap = NC[C@H](N)C(=O)O; X3 = OCCOCCN*; NHOH = ON*

Legend:
[1] = molecular target: Vasopressin V1a/V2 (Homo sapiens) (UniProt P30518+P37288); assay: Selectivity ratio of EC50 for human vasopressin V2 receptor to EC50 for human vasopressin V1a receptor
Homo sapiens [2] = species: Homo sapiens; assay: Selectivity ratio of EC50 for human oxytocin receptor to EC50 for human vasopressin V1a receptor
Vasopressin V1a receptor = Vasopressin V1a receptor (Homo sapiens, UniProt P37288); assay: Agonist activity at recombinant human vasopressin V1a receptor expressed in HEK293 cells by luciferase reporter gene assay; assay type: functional, cell-based
Vasopressin V1b receptor = molecular target: T1, Vasopressin V1b receptor (Homo sapiens, UniProt P47901); assay: Agonist activity at recombinant human vasopressin V1b receptor expressed in Flp-In-293 cells by luciferase reporter gene assay; assay type: functional, cell-based
T1 sequence (P47901 whole entry): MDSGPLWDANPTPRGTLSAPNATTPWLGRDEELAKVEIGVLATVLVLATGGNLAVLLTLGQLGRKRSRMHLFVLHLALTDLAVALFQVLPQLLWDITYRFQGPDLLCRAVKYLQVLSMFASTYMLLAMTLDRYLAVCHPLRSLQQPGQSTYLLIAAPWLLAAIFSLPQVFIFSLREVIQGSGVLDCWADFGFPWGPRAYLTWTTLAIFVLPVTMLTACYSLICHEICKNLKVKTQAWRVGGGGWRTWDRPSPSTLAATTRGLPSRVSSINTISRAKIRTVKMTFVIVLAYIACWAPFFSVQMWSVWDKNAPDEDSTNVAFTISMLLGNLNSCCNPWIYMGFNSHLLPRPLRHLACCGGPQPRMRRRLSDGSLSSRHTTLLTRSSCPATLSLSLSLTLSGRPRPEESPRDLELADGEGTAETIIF
In short: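 Reporter gene assays in HEK293 cells transiently cotransfected with V1a (human or rat) or human V2 receptor vector plus NFAT-luciferase (V1a) or CRE-luciferase (V2) reporter; V1b in Flp-In-293 stably expressing receptor, OT in CHO-K1 stably expressing receptor, both transiently transfected with NFAT-luciferase. Two days post-transfection, peptides added for 5 h at 37 °C, lysis with luciferin, luminescence read.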

Oxytocin receptor = molecular target: T2, Oxytocin receptor (Homo sapiens, UniProt P30559); assay: Agonist activity at human OT receptor expressed in CHO-K1 cells by luciferase reporter gene assay; assay type: functional, cell-based
T2 sequence (P30559 whole entry): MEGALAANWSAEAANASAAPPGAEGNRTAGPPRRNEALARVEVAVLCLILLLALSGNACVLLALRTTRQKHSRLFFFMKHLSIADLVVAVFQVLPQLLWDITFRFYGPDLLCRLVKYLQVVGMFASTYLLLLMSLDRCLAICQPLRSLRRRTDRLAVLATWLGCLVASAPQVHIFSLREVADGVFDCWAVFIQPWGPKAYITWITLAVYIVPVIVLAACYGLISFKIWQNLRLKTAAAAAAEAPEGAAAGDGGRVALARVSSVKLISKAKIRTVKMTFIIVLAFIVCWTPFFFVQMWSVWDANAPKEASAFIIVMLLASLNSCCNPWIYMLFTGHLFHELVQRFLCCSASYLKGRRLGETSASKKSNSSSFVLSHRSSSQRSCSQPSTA

Vasopressin V2 receptor = Vasopressin V2 receptor (Homo sapiens, UniProt P30518); assay: Agonist activity at recombinant human vasopressin V2 receptor expressed in HEK293 cells by luciferase reporter gene assay; assay type: functional, cell-based
Homo sapiens [3] = species: Homo sapiens; assay: Selectivity ratio of EC50 for human vasopressin V1b receptor to EC50 for human vasopressin V1a receptor

Vasopressin V1a receptor, sequence (P37288 whole entry): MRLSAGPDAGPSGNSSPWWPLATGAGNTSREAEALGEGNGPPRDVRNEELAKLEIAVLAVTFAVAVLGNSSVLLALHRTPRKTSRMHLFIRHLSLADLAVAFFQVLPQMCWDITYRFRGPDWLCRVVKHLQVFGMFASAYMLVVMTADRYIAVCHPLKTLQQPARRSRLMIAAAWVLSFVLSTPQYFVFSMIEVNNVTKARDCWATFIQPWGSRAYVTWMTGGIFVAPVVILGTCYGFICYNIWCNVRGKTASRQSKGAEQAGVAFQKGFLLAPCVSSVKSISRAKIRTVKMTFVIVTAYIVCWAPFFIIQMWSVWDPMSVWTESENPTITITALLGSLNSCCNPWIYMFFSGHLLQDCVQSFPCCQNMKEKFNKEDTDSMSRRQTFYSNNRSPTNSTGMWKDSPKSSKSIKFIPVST
Vasopressin V2 receptor, sequence (P30518 whole entry): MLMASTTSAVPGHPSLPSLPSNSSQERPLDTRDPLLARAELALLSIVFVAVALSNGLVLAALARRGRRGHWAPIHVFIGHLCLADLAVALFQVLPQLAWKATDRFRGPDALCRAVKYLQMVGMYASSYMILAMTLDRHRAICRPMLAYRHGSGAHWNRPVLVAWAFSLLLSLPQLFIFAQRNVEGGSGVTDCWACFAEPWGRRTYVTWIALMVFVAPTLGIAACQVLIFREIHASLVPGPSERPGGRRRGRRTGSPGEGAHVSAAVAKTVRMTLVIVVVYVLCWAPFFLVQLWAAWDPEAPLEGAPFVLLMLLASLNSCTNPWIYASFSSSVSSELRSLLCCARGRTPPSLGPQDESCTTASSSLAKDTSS
Vasopressin V1a/V2 (Homo sapiens), sequence (P30518 whole entry, looked up): as the sequence (P30518 whole entry) above
Vasopressin V1a/V2 (Homo sapiens), sequence (P37288 whole entry, looked up): as the sequence (P37288 whole entry) above

| Structure (SMILES) | Ratio EC50 [1] | Ratio EC50 (Homo sapiens [2]) | EC50 (Vasopressin V1a receptor; read-out: EC50) [µM] | EC50 (Vasopressin V1b receptor; read-out: EC50) [µM] | EC50 (Oxytocin receptor; cho-k1, read-out: EC50) [µM] | EC50 (Oxytocin receptor; read-out: pEC50 (converted)) [µM] | EC50 (Vasopressin V2 receptor; hek293, read-out: EC50) [µM] | EC50 (Vasopressin V2 receptor; read-out: pEC50 (converted)) [µM] | Ratio EC50 (Homo sapiens [3]) | EC50 (Vasopressin V2 receptor; read-out: EC50) [µM] | EC50 (Oxytocin receptor; read-out: EC50) [µM] | EC50 (Vasopressin V1a receptor; hek293, read-out: EC50) [µM] | EC50 (Vasopressin V1a receptor; read-out: pEC50 (converted)) [µM] | EC50 (Vasopressin V1b receptor; flp-in-293, read-out: EC50) [µM] | EC50 (Vasopressin V1b receptor; read-out: pEC50 (converted)) [µM] |
| --- | --- | --- | --- | --- | --- | --- | --- | --- | --- | --- | --- | --- | --- | --- | --- |
| CC[C@H](C)[C@@H]1NC(=O)[C@H](Cc2ccccc2)NC(=O)[C@@H](N)CSSC[C@@H](C(=O)N2CCC[C@H]2C(=O)N[C@@H](CCCN)C(=O)NCC(N)=O)NC(=O)[C@H](CC(N)=O)NC(=O)[C@H](CC(=O)NCCOCCO)NC1=O (H-CFID(X3)NCP[Orn]G-NH2; disulfide 1-6) | > 2000 | > 2000 | 0.0048 | 0.041 | > 10 | > 10 | > 10 | > 10 | 8.5 |  |  |  |  |  |  |
| CC[C@H](C)[C@@H]1NC(=O)[C@H](Cc2ccccc2)NC(=O)[C@@H](N)CSSC[C@@H](C(=O)N2CCC[C@H]2C(=O)N[C@@H](CCCN)C(=O)NCC(N)=O)NC(=O)[C@H](CC(N)=O)NC(=O)[C@H](CC(=O)NC)NC1=O (H-CFID(NHMe)NCP[Orn]G-NH2; disulfide 1-6) | > 2700 | > 2700 | 0.0036 | 0.039 | > 10 | > 10 | > 10 | > 10 | 10 |  |  |  |  |  |  |
| CC[C@H](C)[C@@H]1NC(=O)[C@H](CC2CCCCC2)NC(=O)[C@@H](N)CSSC[C@@H](C(=O)N2CCC[C@H]2C(=O)N[C@@H](CCN)C(=O)NCC(N)=O)NC(=O)[C@H](CC(N)=O)NC(=O)[C@H](CC(N)=O)NC1=O (H-C[Cha]INNCP[Dab]G-NH2; disulfide 1-6) | > 6200 | > 6200 | 0.0016 | 0.018 | > 10 | > 10 | > 10 | > 10 | 11 |  |  |  |  |  |  |
| CC[C@H](C)[C@@H]1NC(=O)[C@H](Cc2ccccc2)NC(=O)[C@@H](N)CSSC[C@@H](C(=O)N2CCC[C@H]2C(=O)N[C@@H](CN)C(=O)NCC(N)=O)NC(=O)[C@H](CC(N)=O)NC(=O)[C@H](CCC(N)=O)NC1=O (H-CFIQNCP[Dap]G-NH2; disulfide 1-6) | 24 | > 330 | 0.03 | 0.21 | > 10 | > 10 |  |  | 7 | 0.72 |  |  |  |  |  |
| CC[C@H](C)[C@@H]1NC(=O)[C@H](CC2CCCCC2)NC(=O)[C@@H](N)CSSC[C@@H](C(=O)N2CCC[C@H]2C(=O)N[C@@H](CCCN)C(=O)NCC(N)=O)NC(=O)[C@H](CC(N)=O)NC(=O)[C@H](CC(N)=O)NC1=O (H-C[Cha]INNCP[Orn]G-NH2; disulfide 1-6) | > 3100 | > 3100 | 0.0032 | 0.14 | > 10 | > 10 | > 10 | > 10 | 43 |  |  |  |  |  |  |
| CC[C@H](C)[C@@H]1NC(=O)[C@H](Cc2ccccc2)NC(=O)[C@@H](N)CSSC[C@@H](C(=O)N2CCC[C@H]2C(=O)N[C@@H](CCCNCCC(C)C)C(=O)NCC(N)=O)NC(=O)[C@H](CC(N)=O)NC(=O)[C@H](CCC(N)=O)NC1=O (H-CFIQNCP[X5]G-NH2; disulfide 1-6) | 230 | 53 | 0.00082 | 0.1 |  |  |  |  | 120 | 0.19 | 0.044 |  |  |  |  |
| CC[C@H](C)[C@@H]1NC(=O)[C@H](CC2CCCC2)NC(=O)[C@@H](N)CSSC[C@@H](C(=O)N2CCC[C@H]2C(=O)N[C@@H](CCN)C(=O)NCC(N)=O)NC(=O)[C@H](CC(N)=O)NC(=O)[C@H](CC(N)=O)NC1=O (H-C[Ala(cPent)]INNCP[Dab]G-NH2; disulfide 1-6) | > 900 | > 900 | 0.011 | 0.076 | > 10 | > 10 | > 10 | > 10 | 6.9 |  |  |  |  |  |  |
| CC[C@H](C)[C@@H]1NC(=O)[C@H](Cc2ccco2)NC(=O)[C@@H](N)CSSC[C@@H](C(=O)N2CCC[C@H]2C(=O)N[C@@H](CCCNC(C)C)C(=O)NCC(N)=O)NC(=O)[C@H](CC(N)=O)NC(=O)[C@H](CC(N)=O)NC1=O (H-C[Ala(2-furyl)]INNCP[Orn(iPr)]G-NH2; disulfide 1-6) | > 660 | 64 | 0.015 | 1.8 |  |  | > 10 | > 10 | 120 |  | 0.97 |  |  |  |  |
| CC[C@H](C)[C@@H]1NC(=O)C2(CCC2)NC(=O)[C@@H](N)CSSC[C@@H](C(=O)N2CCC[C@H]2C(=O)N[C@@H](CCN)C(=O)NCC(N)=O)NC(=O)[C@H](CC(N)=O)NC(=O)[C@H](CC(N)=O)NC1=O (H-C[Ac4c]INNCP[Dab]G-NH2; disulfide 1-6) | > 830 | > 830 | 0.012 | 0.12 | > 10 | > 10 | > 10 | > 10 | 10 |  |  |  |  |  |  |
| CC[C@H](C)[C@@H]1NC(=O)[C@H](Cc2ccsc2)NC(=O)[C@@H](N)CSSC[C@@H](C(=O)N2CCC[C@H]2C(=O)N[C@@H](CCN)C(=O)NCC(N)=O)NC(=O)[C@H](CC(N)=O)NC(=O)[C@H](CC(N)=O)NC1=O (H-C[3Thi]INNCP[Dab]G-NH2; disulfide 1-6) | > 1300 | > 1300 | 0.0074 | 0.38 | > 10 | > 10 | > 10 | > 10 | 51 |  |  |  |  |  |  |
| CC[C@H](C)[C@@H]1NC(=O)[C@H](Cc2ccccc2)NC(=O)[C@@H](N)CSSC[C@@H](C(=O)N2CCC[C@H]2C(=O)N[C@@H](CCCN)C(=O)NCC(N)=O)NC(=O)[C@H](CC(N)=O)NC(=O)[C@H](CC(=O)NO)NC1=O (H-CFID(NHOH)NCP[Orn]G-NH2; disulfide 1-6) | 630 | > 2400 | 0.0041 | 0.056 | > 10 | > 10 |  |  | 13 | 2.6 |  |  |  |  |  |
| CC[C@H](C)[C@@H]1NC(=O)[C@H](Cc2cccs2)NC(=O)[C@@H](N)CSSC[C@@H](C(=O)N2CCC[C@H]2C(=O)N[C@@H](CCCNC(C)C)C(=O)NCC(N)=O)NC(=O)[C@H](CC(N)=O)NC(=O)[C@H](CC(N)=O)NC1=O (H-C[2Thi]INNCP[Orn(iPr)]G-NH2; disulfide 1-6) | > 710 | 61 | 0.014 | 0.26 |  |  | > 10 | > 10 | 18 |  | 0.86 |  |  |  |  |
| CC[C@H](C)[C@@H]1NC(=O)[C@H](C)NC(=O)[C@@H](N)CSSC[C@@H](C(=O)N2CCC[C@H]2C(=O)N[C@@H](CCN)C(=O)NCC(N)=O)NC(=O)[C@H](CC(N)=O)NC(=O)[C@H](CCC(N)=O)NC1=O (H-CAIQNCP[Dab]G-NH2; disulfide 1-6) |  |  |  |  | > 10 | > 10 | > 10 | > 10 |  |  |  | > 1 | > 1 | > 10 | > 10 |
| CC[C@H](C)[C@@H]1NC(=O)[C@H](Cc2ccc(O)cc2)NC(=O)[C@@H](N)CSSC[C@@H](C(=O)N2CCC[C@H]2C(=O)N[C@@H](CCCN)C(=O)NCC(N)=O)NC(=O)[C@H](CC(N)=O)NC(=O)[C@H](CCC(N)=O)NC1=O |  |  | 0.00023 | 0.056 |  |  |  |  |  |  | 0.0033 |  |  |  |  |
| CC[C@H](C)[C@@H]1NC(=O)[C@H](Cc2csc3ccccc23)NC(=O)[C@@H](N)CSSC[C@@H](C(=O)N2CCC[C@H]2C(=O)N[C@@H](CCN)C(=O)NCC(N)=O)NC(=O)[C@H](CC(N)=O)NC(=O)[C@H](CCC(N)=O)NC1=O (H-C[Bta]IQNCP[Dab]G-NH2; disulfide 1-6) |  |  |  | 0.36 | > 10 | > 10 | > 10 | > 10 |  |  |  | > 1 | > 1 |  |  |
